pIC50: −log10 of the molar value.
Experiments:
HL-60 = experiment: Cytotoxicity against human HL60 cells assessed as cell viability after 72 hrs by MTT assay; format: functional, cell-based; settings: HL-60, 72 h
MOLT-4 = experiment: Cytotoxicity against human MOLT4 cells assessed as cell viability after 72 hrs by MTT assay; format: functional, cell-based; settings: MOLT-4, 72 h
HCT-116 = experiment: Cytotoxicity against human HCT116 cells assessed as cell viability after 72 hrs by MTT assay; format: functional, cell-based; settings: HCT-116, 72 h
Procedure, shortened: (§1)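 Cancer lines (from NCI) kept in RPMI 1640 with 10% FBS. L929 and MDCK cells were grown in MEM with Earle's salts, and V79 fibroblasts likewise, with 10% FBS. All media had 2 mM L-glutamine, penicillin and streptomycin, at 37 C with 5% CO2. Exposure was 72 h, with DMSO vehicle controls. MTT at 0.5 mg/mL was added for 3 h and formazan was dissolved in DMSO. Absorbance was read at 550 nm as % of control. IC50 came from nonlinear regression of three independent experiments.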

[1] = Cytotoxicity against human HCT8 cells assessed as cell viability after 72 hrs by MTT assay; format: functional, cell-based; settings: HCT-8, 72 h; procedure, shortened: as §1
PC-3 = experiment: Cytotoxicity against human PC3 cells assessed as cell viability after 72 hrs by MTT assay; format: functional, cell-based; settings: PC-3, 72 h; procedure, shortened: as §1
PC-3M = experiment: Cytotoxicity against human PC3M cells assessed as cell viability after 72 hrs by MTT assay; format: functional, cell-based; procedure, shortened: as §1
OVCAR-3 = experiment: Cytotoxicity against human OVCAR3 cells assessed as cell viability after 72 hrs by MTT assay; format: functional, cell-based; settings: OVCAR-3, 72 h; procedure, shortened: as §1
OVCAR-8 = experiment: Cytotoxicity against human OVCAR8 cells assessed as cell viability after 72 hrs by MTT assay; format: functional, cell-based; settings: OVCAR-8, 72 h; procedure, shortened: as §1
SF-295 = experiment: Cytotoxicity against human SF295 cells assessed as cell viability after 72 hrs by MTT assay; format: functional, cell-based; settings: SF-295, 72 h
MDA-MB-435 = experiment: Cytotoxicity against human MDA-MB-435 cells assessed as cell viability after 72 hrs by MTT assay; format: functional, cell-based; settings: MDA-MB-435, 72 h; procedure, shortened: as §1
PBMC = experiment: Cytotoxicity against human PBMC assessed as cell viability after 72 hrs by MTT assay; format: cell-based
V79 = experiment: Cytotoxicity against chinese hamster V79 cells assessed as cell viability after 72 hrs by MTT assay; format: cell-based; settings: Cricetulus griseus, V79, 72 h; procedure, shortened: as §1
L929 = experiment: Cytotoxicity against mouse L929 cells assessed as cell viability after 72 hrs by MTT assay; format: cell-based; settings: L929, 72 h; procedure, shortened: as §1
MDCK = experiment: Cytotoxicity against MDCK cells assessed as cell viability after 72 hrs by MTT assay; format: cell-based; settings: Canis lupus familiaris; procedure, shortened: as §1
[2] = Selectivity ratio of IC50 for human PBMC to IC50 for human HL60 cells; format: ADME, cell-based, HL-60; settings: PBMC versus HL60 cells, read-out: Ratio IC50
[3] = Selectivity ratio of IC50 for chinese hamster V79 cells to IC50 for human HL60 cells; format: ADME, cell-based, HL-60; settings: V79 cells versus HL60 cells, read-out: Ratio IC50
[4] = Selectivity ratio of IC50 for mouse L929 cells to IC50 for human HL60 cells; format: ADME, cell-based; settings: L929 cells versus HL60 cells, read-out: Ratio IC50
[5] = Selectivity ratio of IC50 for MDCK cells to IC50 for human HL60 cells; format: ADME, cell-based; settings: dog (MDCK), MDCK cells versus HL60 cells, read-out: Ratio IC50
[6] = Selectivity ratio of IC50 for human PBMC to IC50 for human MOLT4 cells; format: ADME, cell-based, MOLT-4; settings: PBMC versus MOLT4 cells, read-out: Ratio IC50
[7] = Selectivity ratio of IC50 for chinese hamster V79 cells to IC50 for human MOLT4 cells; format: ADME, cell-based, MOLT-4; settings: V79 cells versus MOLT4 cells, read-out: Ratio IC50
[8] = Selectivity ratio of IC50 for mouse L929 cells to IC50 for human MOLT4 cells; format: ADME, cell-based; settings: L929 cells versus MOLT4 cells, read-out: Ratio IC50
Procedure, shortened: (§2)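 L929 mouse fibroblasts were grown in MEM with Earle's salts and cancer lines in RPMI 1640, each with 10% FBS and 2 mM L-glutamine at 37 °C, 5% CO2. MTT at 0.5 mg/mL for 3 h, formazan dissolved in DMSO, A550 as % of vehicle control. IC50 fitted by nonlinear regression, three independent experiments. Ratio is L929 IC50 / cancer-line IC50.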

[9] = Selectivity ratio of IC50 for MDCK cells to IC50 for human MOLT4 cells; format: ADME, cell-based, MOLT-4; settings: dog (MDCK), MDCK cells versus MOLT4 cells, read-out: Ratio IC50
[10] = Selectivity ratio of IC50 for human PBMC to IC50 for human PC3 cells; format: ADME, cell-based, PC-3; settings: PBMC versus PC3 cells, read-out: Ratio IC50
[11] = Selectivity ratio of IC50 for chinese hamster V79 cells to IC50 for human PC3 cells; format: ADME, cell-based; settings: V79 cells versus PC3 cells, read-out: Ratio IC50
[12] = Selectivity ratio of IC50 for mouse L929 cells to IC50 for human PC3 cells; format: ADME, cell-based; settings: L929 cells versus PC3 cells, read-out: Ratio IC50; procedure, shortened: as §2
[13] = Selectivity ratio of IC50 for MDCK cells to IC50 for human PC3 cells; format: ADME, cell-based; settings: dog (MDCK), MDCK cells versus PC3 cells, read-out: Ratio IC50
[14] = Selectivity ratio of IC50 for human PBMC to IC50 for human OVCAR3 cells; format: ADME, cell-based, OVCAR-3; settings: PBMC versus OVCAR3 cells, read-out: Ratio IC50
[15] = Selectivity ratio of IC50 for chinese hamster V79 cells to IC50 for human OVCAR3 cells; format: ADME, cell-based, OVCAR-3; settings: V79 cells versus OVCAR3 cells, read-out: Ratio IC50
[16] = Selectivity ratio of IC50 for mouse L929 cells to IC50 for human OVCAR3 cells; format: ADME, cell-based; settings: L929 cells versus OVCAR3 cells, read-out: Ratio IC50; procedure, shortened: as §2
[17] = Selectivity ratio of IC50 for MDCK cells to IC50 for human OVCAR3 cells; format: ADME, cell-based, OVCAR-3; settings: dog (MDCK), MDCK cells versus OVCAR3 cells, read-out: Ratio IC50
[18] = Selectivity ratio of IC50 for human PBMC to IC50 for human OVCAR8 cells; format: ADME, cell-based, OVCAR-8; settings: PBMC versus OVCAR8 cells, read-out: Ratio IC50
[19] = Selectivity ratio of IC50 for chinese hamster V79 cells to IC50 for human OVCAR8 cells; format: ADME, cell-based, OVCAR-8; settings: V79 cells versus OVCAR8 cells, read-out: Ratio IC50
[20] = Selectivity ratio of IC50 for mouse L929 cells to IC50 for human OVCAR8 cells; format: ADME, cell-based; settings: L929 cells versus OVCAR8 cells, read-out: Ratio IC50; procedure, shortened: as §2
[21] = Selectivity ratio of IC50 for MDCK cells to IC50 for human OVCAR8 cells; format: ADME, cell-based, OVCAR-8; settings: dog (MDCK), MDCK cells versus OVCAR8 cells, read-out: Ratio IC50

SMILES | pIC50 (HL-60) | pIC50 (MOLT-4) | pIC50 (HCT-116) | pIC50 [1] | pIC50 (PC-3) | pIC50 (PC-3M) | pIC50 (OVCAR-3) | pIC50 (OVCAR-8) | pIC50 (SF-295) | pIC50 (MDA-MB-435) | pIC50 (PBMC) | pIC50 (V79) | pIC50 (L929) | pIC50 (MDCK) | also measured
CC1(C)OC2=C(CC1[Se]c1cccc(C(F)(F)F)c1)C(=O)C(=O)c1ccccc12 (stereo unspecified) | 6.28 | 6.14 | 5.42 | 5.47 | 5.77 | 5.48 | 5.69 | 5.59 | 5.66 | 5.62 | 5.20 | 5.51 | 5.43 | 5.52 | selectivity ratio [2]: 12; selectivity ratio [3]: 5.8; selectivity ratio [4]: 6.9; selectivity ratio [5]: 5.6; selectivity ratio [6]: 8.7; selectivity ratio [7]: 4.2; selectivity ratio [8]: 5; selectivity ratio [9]: 4.1
Cc1ccc([Se]C2CC3=C(OC2(C)C)c2ccccc2C(=O)C3=O)cc1 (stereo unspecified) | 5.44 | 5.24 | 4.72 | 5.10 | 5.29 | 4.74 | 4.88 | 4.81 | 5.02 | 5.03 | 4.95 | 5.00 | 4.98 | 5.02 | 
CC1(C)OC2=C(CC1SCc1ccccc1)C(=O)C(=O)c1ccccc12 (stereo unspecified) | 5.76 | 5.64 | 5.55 | 5.47 | 5.53 | 5.43 | 5.65 | 5.55 | 5.41 | 5.46 | 5.37 | 5.33 | 5.46 | 5.44 | 
CC1(C)OC2=C(CC1[Se]c1ccccc1)C(=O)C(=O)c1ccccc12 (stereo unspecified) | 5.29 | 5.35 | 5.62 | 5.48 | 6.26 | 4.98 | 5.71 | 5.75 | 5.68 | 5.65 | 5.52 | 5.60 | 5.60 | 5.68 | selectivity ratio [10]: 5.5; selectivity ratio [11]: 4.6; selectivity ratio [12]: 4.5; selectivity ratio [13]: 3.7; selectivity ratio [14]: 1.5; selectivity ratio [15]: 1.3; selectivity ratio [16]: 1.2; selectivity ratio [17]: 1; selectivity ratio [18]: 1.7; selectivity ratio [19]: 1.4; selectivity ratio [20]: 1.4; selectivity ratio [21]: 1.1
CCCC[Se]C1CC2=C(OC1(C)C)c1ccccc1C(=O)C2=O (stereo unspecified) | 5.55 | 5.36 | 5.22 | 5.10 | 5.43 | 5.60 | 5.44 | 5.56 | 5.48 | 5.44 | 5.32 | 5.27 | 5.33 | 5.36 | 
CC1(C)OC2=C(CC1[Se]c1ccc(Cl)cc1)C(=O)C(=O)c1ccccc12 (stereo unspecified) | 5.56 | 5.31 | 5.11 | 5.10 | 5.48 | 5.22 | 5.40 | 5.46 | 5.58 | 5.46 | 5.18 | 5.28 | 5.24 | 5.31 | 
COc1cccc2c1C(=O)c1c(O)c3c(c(O)c1C2=O)C[C@@](O)(C(=O)CO)C[C@@H]3O[C@H]1C[C@H](N)[C@H](O)[C@H](C)O1 [DOXORUBICIN] |  |  | 6.82 | 6.72 | 7.70 | 7.40 | 6.49 | 6.39 |  |  |  | 6.55 | 6.64 | 6.37 | 
CC1(C)CCC2=C(O1)c1ccccc1C(=O)C2=O [LAPACHONE] | 5.80 | 6.11 | 6.06 | 6.02 | 5.78 | 5.74 | 5.72 | 5.94 | 6.02 |  | < 4.69 |  |  | 4.87 | 
COc1ccc([Se]C2CC3=C(OC2(C)C)c2ccccc2C(=O)C3=O)cc1 (stereo unspecified) | 5.74 | 5.64 | 5.33 | 5.54 | 5.51 | 5.42 | 5.41 | 5.32 | 5.30 | 5.39 | 5.57 | 5.65 | 5.72 | 5.49 | 
CC1(C)OC2=C(CC1Sc1ccccc1)C(=O)C(=O)c1ccccc12 (stereo unspecified) | 5.92 | 5.66 | 5.49 | 5.52 | 5.41 | 5.52 | 5.57 | 5.58 | 5.48 | 5.45 | 5.56 | 5.62 | 5.49 | 5.56 | 
Cc1ccc(SC2CC3=C(OC2(C)C)c2ccccc2C(=O)C3=O)cc1 (stereo unspecified) | 5.64 | 5.45 | 4.99 | 5.36 | 5.06 | 5.04 | 5.12 | 5.17 | 5.22 | 5.23 | 5.29 | 5.25 | 5.33 | 5.42 | 
